FXIIa inh 1536: human FXIIa protease inhibitors, primary screen, biochemical, 1536-well; Coagulation factor XII (Homo sapiens), P00748; purified FXIIa, Boc-QGR-AMC fluorogenic substrate, 2 h; inhibition, % at 5 µM; 220,000 tested, 0.3% active; in the data active = inhibition above about 40%
FXIa inh 1536: human FXIa protease inhibitors, primary screen, biochemical, 1536-well; inhibition, % at 5 µM; 220,000 tested, 0.14% active; purified FXIa, Boc-Glu-Ala-Arg-AMC fluorogenic substrate; AID 798, 2007;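 active = inhibition of at least 40%; inactive = inhibition below 40%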;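 note: fluorescence of freed AMC excited at 355 nm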
thrombin 1536: human alpha-thrombin inhibitors, primary screen, counter-screen for coagulation protease inhibitor project, biochemical, 1536-well, fluorogenic AMC substrate; AID 1046, 2008; Boc-VPR-AMC fluorogenic substrate cleavage; 220,000 tested, 0.26% active; Prothrombin (Homo sapiens), P00734; inhibition, % at 5 µM;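 active = inhibition at or above 40%; inactive = inhibition below 40%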
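signal = AMC fluorescence, 355/460 nm | material = human alpha-thrombin enzyme | control set = enzyme without compound as high, wells lacking enzyme as low | times = reaction at room temperature | read-out basis = percent inhibition scaled between no-compound controls and no-enzyme blanks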
KLK5 inh: human KLK5 protease inhibitors, primary screen, biochemical, 1536-well; Kallikrein-5 (Homo sapiens), Q9Y337; recombinant hK5, fluorogenic AMC substrate cleavage; inhibition, % at 5 µM; 210,000 tested, 0.59% active;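 active = inhibition of 40% or more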
Furin inh: human furin inhibitors, primary screen, biochemical, fluorescence intensity. P09958. purified furin, fluorogenic substrate cleavage. inhibition, % at 20 µM or 30 µM. 220,000 tested, 0.061% active. AID 463115, 2010; in the data active = inhibition above about 25%
Target sequence (P09958 108-714 limits assumed): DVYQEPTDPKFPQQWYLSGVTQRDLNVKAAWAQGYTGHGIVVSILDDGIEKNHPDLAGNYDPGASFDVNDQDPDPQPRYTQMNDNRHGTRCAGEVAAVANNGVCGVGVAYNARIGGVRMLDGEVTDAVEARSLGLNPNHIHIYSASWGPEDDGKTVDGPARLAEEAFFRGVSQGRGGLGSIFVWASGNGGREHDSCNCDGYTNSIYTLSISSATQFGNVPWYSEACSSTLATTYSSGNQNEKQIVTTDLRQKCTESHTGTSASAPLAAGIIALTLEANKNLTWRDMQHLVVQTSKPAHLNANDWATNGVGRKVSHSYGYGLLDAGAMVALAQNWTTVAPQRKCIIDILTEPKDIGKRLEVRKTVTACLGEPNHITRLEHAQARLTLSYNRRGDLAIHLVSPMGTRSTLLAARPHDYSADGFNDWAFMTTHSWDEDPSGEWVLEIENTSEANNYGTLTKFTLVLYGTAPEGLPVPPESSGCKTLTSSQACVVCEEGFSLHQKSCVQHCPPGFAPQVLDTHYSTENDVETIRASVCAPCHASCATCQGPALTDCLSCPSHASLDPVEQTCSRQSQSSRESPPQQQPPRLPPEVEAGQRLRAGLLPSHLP
A number is an active result; n = inactive; x = no result shown. In the library only some 1.1% were active in any assay of this set; here they are far more common.

SMILES | FXIIa inh 1536 | FXIa inh 1536 | thrombin 1536 | KLK5 inh | Furin inh
COC(=O)COc1ccc(NC(=O)c2ccco2)cc1 | n | n | n | n | n
O=C1NCCN/C1=C\C(=O)c1cccc(Br)c1 | n | n | n | n | n
O=C1COc2ccc(C(=O)COC(=O)c3cnc(Cl)c(Cl)c3)cc2N1 | n | n | n | n | n
COc1ccc(-c2noc(CCC(=O)NCc3cc(Br)ccc3OC)n2)cc1 | n | n | n | n | n
C=CCOC(=O)C(C#N)c1nc2ccccc2nc1N1CCN(Cc2ccccc2)CC1 (stereo not given) | n | n | n | 46 | n
COc1ccc(/C=N\NS(=O)(=O)c2ccc(Cl)cc2)cc1COc1ccccc1[N+](=O)[O-] | n | n | 85 | 47 | n
COc1ccc(-c2coc3cc(O)ccc3c2=O)cc1OC | n | n | n | 43 | n
Cc1ccccc1OCC(=O)Nc1sc(C(=O)Nc2cccc(C)c2C)c(C)c1C#N | n | n | n | 45 | n
CCCCN(C)C(=O)CS(=O)(=O)Cc1nc(-c2cccc(OC)c2)oc1C | n | n | n | 44 | n
CCOC(=O)C1=C(C)N=C2SCCC(=O)N2C1c1sccc1C (stereo not given) | n | n | n | n | n
Cc1ccc(-c2nc(CS(=O)(=O)CC(=O)N3CCc4ccccc4C3)c(C)o2)cc1 | 51 | n | n | n | n
O=C(COC(=O)c1ccccc1O)NCCCc1ccccc1 | n | n | n | x | n
CCOC(=O)N1CCN(C(=O)CSCC(=O)Nc2nc(-c3ccc(Cl)s3)cs2)CC1 | n | n | 50 | n | n
CC(C)C(=O)NC(NC(=O)C(C)C)c1ccc([N+](=O)[O-])cc1 | n | n | n | n | n
CC1CCC2(CC1)SCC(=O)N2c1ccccc1 (stereo not given) | n | n | n | 91 | n
COCCOC(=O)C(C#N)c1nc2ccccc2nc1N1CCN(Cc2ccccc2)CC1 (stereo not given) | n | n | n | n | n
C1=C(c2ccccc2)CCN(c2nc3ccccc3n3cnnc23)C1 | n | n | n | 41 | n
Cc1ccc2nc(Cl)c(/C=N/Nc3nc(C)cc(C)n3)c(=O)n2c1 | n | n | n | n | n
CC(=O)Nc1ccccc1-c1nc2ccc(C(=O)N3CCN(c4cccc(C)c4)C(C)C3)cc2[nH]c1=O (stereo not given) | n | n | n | 59 | n
COCCCNC(=O)C(C#N)c1nc2ccccc2nc1N1CCN(Cc2ccccc2)CC1 (stereo not given) | n | n | n | n | n
O=C(N/N=C/c1ccccc1OCC(=O)N1CCCC1)C(=O)Nc1ccccc1F | n | n | n | n | n
Cc1ccc(C(CC(=O)NCCCN(C)C)c2ccc(OC(C)C)cc2)cc1 (stereo not given) | 63 | n | n | n | n
O=C(N/N=C/c1cccc(F)c1)c1c(O)c2ccccc2[nH]c1=O | n | n | 45 | n | n
CCOC(=O)C1C(C(=O)Nc2cccc(C(F)(F)F)c2)C1C(=O)NC(C)C (stereo not given) | n | n | n | 53 | n
COc1cc(OC)cc(-n2nnnc2SCC(=O)Nc2ccc(C(C)=O)cc2)c1 | n | n | 89 | n | n
SMILES | FXIIa inh 1536 | FXIa inh 1536 | thrombin 1536 | KLK5 inh | Furin inh
O=C(COC(=O)c1ccc(O)cc1)NCCCc1ccccc1 | 43 | n | 91 | n | n
CCS(=O)(=O)c1ccc2c(c1)N(S(C)(=O)=O)CC(C(=O)NC1CC1)O2 (stereo not given) | n | n | n | n | n
COC(=O)C(NC(=O)c1ccco1)(Nc1nc(C)cs1)C(F)(F)F (stereo not given) | 54 | n | n | n | n
COc1ccc(Oc2ccccc2/C=C/C(=O)O)cc1 | n | n | n | n | n
COc1ccc(CNC(=O)c2cc(SC)ccc2Cl)cc1OC | n | n | n | n | n
O=C(Nc1ccccc1)ON=C1CCCC1 | n | n | n | n | n
CCOc1ccccc1/C=C(/NC(=O)c1ccccc1)C(=O)NCC(=O)O | n | n | n | 47 | n
CCOC(=O)c1c(-c2ccccc2Cl)csc1NC(=O)c1cc(S(=O)(=O)N2CCOCC2)ccc1C | n | n | n | n | n
O=C(OCC(=O)N1CCCC1=O)C1COc2ccccc2O1 (stereo not given) | x | n | n | n | n
Nc1nc(-c2ccco2)nn1S(=O)(=O)c1ccc(Cl)cc1 | n | n | n | n | n
CCC1CCC2(CC1)SCC(=O)N2c1ccccc1 (stereo not given) | n | 59 | n | 63 | n
CCCc1cc2c(cc1NS(=O)(=O)c1ccc(CCNC(C)=O)cc1)OCO2 | n | n | n | n | n
COc1ccccc1C(=O)Nn1cnc2ccccc2c1=O | n | n | n | n | n
CCN(CC)C(=N)/C(C#N)=N/Nc1ccc(C)cc1 | n | n | n | 42 | n
COc1cc(CCC(=O)Nc2cccc(C(F)(F)F)c2)cc(OC)c1OC | n | n | 41 | n | n
C=CCc1cc(/C=N/NC(=O)CSc2nnc(CCCc3ccc(OC)cc3)o2)cc(OC)c1O | n | n | n | n | n
COc1ccc(C2CC(=O)C(C(c3ccc(O)cc3)C3C(=O)CC(c4ccc(OC)cc4)CC3=O)C(=O)C2)cc1 (stereo not given) | 45 | n | n | 50 | n
Cc1ccc(NC(=O)ON=C2CCCC2)cc1 | n | n | n | 44 | n
COc1ccc(Oc2ccccc2C=O)cc1 | n | n | n | 51 | n
Cc1ccc(S(=O)(=O)Nc2ccc(S(=O)(=O)Nc3cc(C)nc(C)n3)cc2)cc1 | n | n | x | n | n
O=C(Nc1ccc(Cl)c(Cl)c1)C1CC(=O)N(c2ccc(Br)cc2)C1 (stereo not given) | n | n | 49 | n | n
CC(CN1C(C)CCCC1C)OC(=O)c1ccc(Cl)cc1Cl (stereo not given) | 45 | n | n | n | n
Cc1cc(C)c(S(=O)(=O)N2CCN(c3ccc([N+](=O)[O-])c(NCC4CCCO4)c3)CC2)c(C)c1 (stereo not given) | n | n | n | 41 | n
Cc1cccc(C(=O)N[C@H](C(=O)OCC(=O)NC(=O)c2cccn2C)C(C)C)c1 | n | n | n | n | n
CCC(=O)Nc1cc(C(C)C)c(O)cc1C | n | n | n | 83 | n
SMILES | FXIIa inh 1536 | FXIa inh 1536 | thrombin 1536 | KLK5 inh | Furin inh
CCN(CC)C(=O)c1sc(NC(=O)Cc2ccc(OC)cc2)c(C#N)c1C | n | n | n | n | n
COC(=O)c1cc(OC)nc2ccc(Br)cc12 | n | n | n | n | n
Cc1ccc(NC(=O)CNc2ccc(OC(C)C)cc2)cc1 | n | n | n | n | n
COc1ccc(NC(=O)CSc2nnnn2-c2ccc(OC)cc2)cc1 | n | n | n | n | n
Cn1ncc(Oc2ccc([N+](=O)[O-])cc2)c(Cl)c1=O | 42 | n | n | 71 | n
Cc1cc(OC(=O)C(C)(C)C)c([N+](=O)[O-])c(=O)[nH]1 | n | n | n | n | n
